DDE Tn7 FP inh: inhibitors of Tn7 peptide binding to fibrin DD(E), primary screen, biochemical, fluorescence polarization, human fibrin, Tn7 probe; Fibrinogen beta chain (Homo sapiens), P02675; FP displacement of FITC-Tn7 peptide from fibrin DD(E); 0% = median of compound wells per plate; inhibition, % at 8.3 µM; hit rate 0.13% among 370,000;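 active = inhibition above the mean of compounds falling within the control limits plus 3 SD of them, cut at about 14% in these data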;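 note: 0% = plate median of compound wells and 100% = 10 µM Aha-Tn7 peptide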
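Assay system: human fibrin DD(E). Input: DD(E) 2 µM final. Medium: Tris buffer with calcium and detergent, pH 7.8. Compound dosing: single point at 8.3 µM. Timing: 10 min plus 3 h, room temperature. Technique: fluorescence polarization of the labelled Tn7 tracer. Read-out: percent inhibition. Replicates: singlicate testing.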
GRK2 aptamer HTS: compounds blocking aptamer binding on GRK2 – biochemical, human GRK2, bead flow cytometry, HTS, primary screen | inhibition of aptamer binding, % at 10 µM | FAM-aptamer displacement from GRK2 | hit rate 0.59% among 330,000 | Beta-adrenergic receptor kinase 1 (Homo sapiens), P25098;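 active = inhibition of aptamer binding above 40%, roughly 3 SD of noise, on plates passing a quality check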;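 note: median bead fluorescence of bound FAM aptamer so fluorescent compounds give negative values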
Target sequence (P25098 whole entry, looked up): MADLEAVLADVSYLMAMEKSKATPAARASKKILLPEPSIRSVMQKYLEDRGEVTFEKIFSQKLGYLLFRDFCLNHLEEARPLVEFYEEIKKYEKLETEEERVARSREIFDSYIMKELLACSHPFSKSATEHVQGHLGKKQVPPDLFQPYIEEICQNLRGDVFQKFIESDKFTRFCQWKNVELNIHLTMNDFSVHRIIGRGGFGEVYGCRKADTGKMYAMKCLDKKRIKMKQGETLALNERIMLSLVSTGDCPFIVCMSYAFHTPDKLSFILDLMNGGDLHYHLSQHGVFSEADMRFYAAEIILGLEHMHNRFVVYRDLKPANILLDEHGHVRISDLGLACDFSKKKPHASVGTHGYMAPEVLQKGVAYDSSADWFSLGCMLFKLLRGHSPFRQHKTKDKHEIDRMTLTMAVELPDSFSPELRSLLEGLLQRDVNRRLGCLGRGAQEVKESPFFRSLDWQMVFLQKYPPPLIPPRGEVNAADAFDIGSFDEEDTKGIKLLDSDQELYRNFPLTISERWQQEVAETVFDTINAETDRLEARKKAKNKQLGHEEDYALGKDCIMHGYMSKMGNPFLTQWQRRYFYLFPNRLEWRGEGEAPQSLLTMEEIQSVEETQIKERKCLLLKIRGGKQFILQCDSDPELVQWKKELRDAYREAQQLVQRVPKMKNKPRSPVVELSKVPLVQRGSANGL
ARNT-TACC3 inh: disruptors of ARNT/TACC3 protein interaction, primary screen, biochemical, AlphaScreen, single concentration; Transforming acidic coiled-coil-containing protein 3 (Homo sapiens), Q9Y6A5; AlphaScreen His-ARNT PAS-B/GST-TACC3 binding, luminescence; TACC3 fragment carries E629A point mutation; inhibition, % at 9.99 µM; hit rate 0.66% among 390,000; AID 623870, 2012;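 active = mean inhibition of replicates at least 50% and at least half of replicates each reaching 50%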;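 note: 0% = complete ARNT plus TACC3 wells and 100% = ARNT alone without TACC3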
CAL PDZ FP-1: untagged CAL PDZ binding inhibitors, primary screen, biochemical, fluorescence polarization, HTS; Golgi-associated PDZ and coiled-coil motif-containing protein (Homo sapiens), Q9HD26; purified CAL PDZ, TMR-peptide fluorescence polarization, 1 h; inhibition, % at 24.9 µM; hit rate 0.92% among 300,000;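 active = mean inhibition of at least 30% with at least half of replicates also reaching 30%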;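 note: 0% = DMSO neutral control and 100% = excess unlabeled competitor peptide PRC23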
Tn6 DDE FP: inhibitors of Tn6 peptide binding to fibrin DD(E), primary screen, biochemical, fluorescence polarization, human fibrin, Tn6 probe | Fibrinogen beta chain (Homo sapiens), P02675 | Fibrin DD(E) TRITC-Tn6 fluorescence polarization displacement | inhibition, % at 8.3 µM | hit rate 0.21% among 370,000 | AID 720509, 2013;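 active = inhibition above a per-campaign cutoff: mean of compounds within control limits plus 3 SD, cut at about 15% in these data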;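 note: 0% = median of all compound wells on the plate and 100% = blocking peptide control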
CAL PDZ FP-2: CAL PDZ peptide-binding inhibitors, primary screen, biochemical, fluorescence polarization, Cer-tagged CAL PDZ, HTS; Golgi-associated PDZ and coiled-coil motif-containing protein (Homo sapiens), Q9HD26; purified CAL PDZ, TMR-peptide fluorescence polarization, 1 h; inhibition, % at 20 µM; hit rate 0.02% among 330,000;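 active = highest replicate inhibition of at least 40%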;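 note: plate controls were DMSO neutral control wells for no effect and unlabeled competitor peptide control wells for full effect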
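Control set: unlabelled peptide and DMSO controls / Material: purified CerCALP PDZ construct / Timing: 1 h incubation at room temperature before polarization reading / Doses: 20 µM, one dose / Detection: fluorescence polarization (mP)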
The depositor's hits bear a star. Compounds with a hit are over-represented: about 1.8% of the library has one in this group of screens.

Screening CC(=O)Nc1ccc(C(=O)OCC(=O)NCc2ccccc2)cc1 returned DDE Tn7 FP inh -2.5, GRK2 aptamer HTS 2.0, ARNT-TACC3 inh 11.8, CAL PDZ FP-1 1.5 and Tn6 DDE FP 0.3.
`Cn1ncc(=S)[nH]c1=S` gave DDE Tn7 FP inh -3.1, ARNT-TACC3 inh -2.8, CAL PDZ FP-1 84.6*, Tn6 DDE FP 2.0 and CAL PDZ FP-2 0.1.
Screening COCC(=O)Nc1ccc2c(c1)OC[C@@H](C)N(C(=O)c1cnccn1)C[C@@H](C)[C@@H](OC)CN(C)C2=O returned ARNT-TACC3 inh -10.6.
Screening CC(C)n1ncc2c(C(=O)NCC(=O)Nc3ccccc3Br)cc(C3CC3)nc21 returned GRK2 aptamer HTS 2.0, ARNT-TACC3 inh -3.6, CAL PDZ FP-1 46.5* and CAL PDZ FP-2 -0.2.
`CC(C)Cc1nnc(NC(=O)CCC(=O)N2CCN(c3ccc(F)cc3)CC2)s1` gave DDE Tn7 FP inh -0.9, GRK2 aptamer HTS 0.0, ARNT-TACC3 inh 3.3, CAL PDZ FP-1 40.9*, Tn6 DDE FP -1.1 and CAL PDZ FP-2 -0.8.
Screening O=C1CN(C(=O)COC(=O)C23CC4CC(CC(O)(C4)C2)C3)c2ccccc2N1 returned DDE Tn7 FP inh -2.3, GRK2 aptamer HTS 6.0, ARNT-TACC3 inh -0.2, CAL PDZ FP-1 38.7*, Tn6 DDE FP -11.0 and CAL PDZ FP-2 0.0.
Screening N/C(COc1ccc(Cl)cc1)=N\NS(=O)(=O)c1ccccc1 returned DDE Tn7 FP inh 3.8, GRK2 aptamer HTS 0.0, ARNT-TACC3 inh -1.9, CAL PDZ FP-1 0.6, Tn6 DDE FP -4.5 and CAL PDZ FP-2 -2.8.
`COc1ccc(CC(=O)Nc2ncc([N+](=O)[O-])s2)cc1OC` gave DDE Tn7 FP inh 7.2, GRK2 aptamer HTS 0.0, ARNT-TACC3 inh 17.6*, CAL PDZ FP-1 0.0, Tn6 DDE FP 0.3 and CAL PDZ FP-2 -0.3.
`O=C(CNc1n[nH]c(=O)[nH]c1=O)N/N=C/c1cccnc1` gave DDE Tn7 FP inh -0.4, GRK2 aptamer HTS 1.0, ARNT-TACC3 inh -12.7, CAL PDZ FP-1 -3.4, Tn6 DDE FP -0.1 and CAL PDZ FP-2 0.4.
For O=C(Nn1cc(C(=O)Nc2ccccc2F)c2ccccc2c1=O)c1cnccn1 the results were DDE Tn7 FP inh 4.9, GRK2 aptamer HTS 0.0, ARNT-TACC3 inh 60.4*, CAL PDZ FP-1 19.3, Tn6 DDE FP 3.6 and CAL PDZ FP-2 -1.8.
For O=S(=O)(Cc1ccccc1)N=Nc1c(O)[nH]c2ccc(Br)cc12 the results were GRK2 aptamer HTS 0.0, ARNT-TACC3 inh 3.4, CAL PDZ FP-1 81.5* and CAL PDZ FP-2 -0.3.
N#CC(C#N)=Cc1c(N2CCN(c3ccccc3)CC2)nc2ccccn2c1=O was read as DDE Tn7 FP inh -7.5, GRK2 aptamer HTS 1.0, ARNT-TACC3 inh -0.8, CAL PDZ FP-1 47.9*, Tn6 DDE FP 3.5 and CAL PDZ FP-2 -1.1.
For COc1ccc(NC(=S)N(CCCN2CCCC2)Cc2cccn2Cc2ccc(Cl)cc2)cc1Cl the results were DDE Tn7 FP inh 6.3, GRK2 aptamer HTS 0.0, ARNT-TACC3 inh 5.0, CAL PDZ FP-1 -6.9, Tn6 DDE FP 8.0 and CAL PDZ FP-2 -5.8.
For O=C(CN1CCOCC1)NNC(=S)Nc1ccc(Cl)cc1 the results were DDE Tn7 FP inh 0.9, GRK2 aptamer HTS 0.0, ARNT-TACC3 inh 38.8*, CAL PDZ FP-1 -2.2, Tn6 DDE FP 7.0 and CAL PDZ FP-2 1.0.
For COCC(=O)N(C)C[C@H]1Oc2cc(C#C[C@H](C)O)ccc2S(=O)(=O)N([C@H](C)CO)C[C@H]1C the results were ARNT-TACC3 inh 18.4.
Screening CC1(C)CC(NC(=O)Cc2ccccc2)CC(C)(C)N1 returned DDE Tn7 FP inh 3.1, GRK2 aptamer HTS 0.0, ARNT-TACC3 inh -3.8, CAL PDZ FP-1 -1.1, Tn6 DDE FP -7.0 and CAL PDZ FP-2 -1.3.
`COc1cccc(/C=N/NC(=S)Nc2cccnc2)c1` gave DDE Tn7 FP inh -0.6, GRK2 aptamer HTS 0.0, ARNT-TACC3 inh 3.2, CAL PDZ FP-1 -1.6, Tn6 DDE FP -0.8 and CAL PDZ FP-2 10.2.
For c1cnc2c(c1)ccc1cccnc12 the results were DDE Tn7 FP inh 4.2, GRK2 aptamer HTS 1.0, ARNT-TACC3 inh 64.7*, CAL PDZ FP-1 -4.5, Tn6 DDE FP -3.9 and CAL PDZ FP-2 -1.6.
Screening Cc1ccc(NC(=O)C2CCC(=O)N2)cc1C (stereo not given) returned DDE Tn7 FP inh -6.6, GRK2 aptamer HTS 0.0, ARNT-TACC3 inh -2.2, CAL PDZ FP-1 -4.0, Tn6 DDE FP 2.9 and CAL PDZ FP-2 0.1.
`COc1ccc(N2CCCC2=O)cc1S(=O)(=O)N1CCOCC1` gave DDE Tn7 FP inh 8.0 and Tn6 DDE FP 0.9.
Screening COCC(=O)NC[C@H]1[C@@H](c2ccccc2)[C@@H](CO)N1C(=O)c1ccccc1 returned ARNT-TACC3 inh -2.0.
For O=C(O)C1Cc2ccccc2CN1S(=O)(=O)/C=C/c1ccccc1 (stereo not given) the results were DDE Tn7 FP inh -4.3, GRK2 aptamer HTS 3.0, ARNT-TACC3 inh 46.3*, Tn6 DDE FP 4.4 and CAL PDZ FP-2 -0.6.
`Cc1cccc(NS(=O)(=O)c2ccc(C(=O)NCC3(N4CCCCC4)CCCCC3)cc2)c1C` gave DDE Tn7 FP inh -2.5, GRK2 aptamer HTS 0.0, ARNT-TACC3 inh -10.1, CAL PDZ FP-1 -1.7, Tn6 DDE FP -5.2 and CAL PDZ FP-2 -3.7.
`COC(=O)c1ccccc1S(=O)(=O)N1CCC(C(=O)Nc2ccc(N3CCOCC3)cc2)CC1` gave DDE Tn7 FP inh 3.9, GRK2 aptamer HTS 3.0, ARNT-TACC3 inh 5.0, Tn6 DDE FP 1.2 and CAL PDZ FP-2 -1.6.
Cc1ccc(S(=O)(=O)N2CCCC(C(=O)N3CCN(c4ccccc4)CC3)C2)cc1 (stereo not given) was read as DDE Tn7 FP inh -3.1, GRK2 aptamer HTS 0.0, ARNT-TACC3 inh 2.9, CAL PDZ FP-1 1.4, Tn6 DDE FP -6.5 and CAL PDZ FP-2 -0.8.
